In one assay the test system is JC. In words: Modulatory activity at P-gp in mouse JC cells assessed as lowest drug concentration required to increase intracellular [3H]taxol accumulation pretreated for 30 mins prior to [3H]taxol addition measured after 60 mins by liquid scintillation counting analysis. The assay is classed as cell-based. The gist of the method: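 JC cells were seeded at about 25% confluency and grown 3–4 days to near confluency. Medium was switched to serum-free, and compounds were preincubated for 30 min at 37 °C. About 0.1 µCi [³H]Taxol (75 Ci/mmol) per well followed, for 60 min at 37 °C. Cells were washed twice with ice-cold PBS and lysed in 1% SDS. Intracellular label was counted by liquid scintillation, and the lowest concentration giving maximal accumulation was recorded.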

Assay [1] in a line: Cytotoxicity against mouse JC cells assessed as inhibition of cell survival after 48 hrs by SRB assay. The format is functional, cell-based. The gist of the method: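 JC (CRL-2116) cells kept in RPMI-1640 with L-glutamine, 10% FBS and 50 μg/ml gentamicin at 37 °C, 5% CO₂. Cells were seeded at about 20% confluency and left 24 h to attach, then exposed to a range of concentrations for 48 h. Cells were PBS-washed, fixed in 10% trichloroacetic acid and stained with 0.4% SRB in 1% acetic acid. Dye was dissolved in 10 mM Tris and absorbance read at 570 nm.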
A general note: In SRB staining, fixed cells bind dye roughly in proportion to their protein.

The nature of assay [2]: Ratio of compound IC50 to paclitaxel IC50 for mouse JC cells after 48 hrs by SRB assay. The format is functional.

The source made the active and inactive calls. The calls are words filed in the database; no cut-off is given here.

The source of these data is ChEMBL document CHEMBL2331097, “Synthesis of 5,7-disubstituted-4-methyl-7H-pyrrolo[2,3-d]pyrimidin-2-amines as microtubule inhibitors” (Bioorg Med Chem, 2013).

The term IC50 denotes the concentration needed to halve the response being measured. As to `COc1ccc(Cn2cc(Sc3ccccc3OC)c3c(C)nc(N)nc32)cc1`, the LED result in the assay on JC was “inactive”. Further, the IC50 in assay [1] is 2.5 µM.

As for `Cc1nc(N)nc2c1c(Sc1ccccc1)cn2Cc1ccccc1`, the LED result with JC was “inactive”. For the same compound, the IC50 in assay [1] is 4 µM.

Turning to `COc1ccccc1Sc1cn(Cc2ccccc2)c2nc(N)nc(C)c12`, the LED with JC was 1.5 µM. Besides, the IC50 in assay [1] was found to be 11 µM.

As to `COc1cc(Cn2cc(Sc3cc(OC)c(OC)c(OC)c3)c3c(C)nc(N)nc32)cc(OC)c1OC`, the LED entry with JC was “inactive”. Further, the half-maximal inhibitory concentration (IC50) in assay [1] is > 100 µM.

`COc1ccc(Sc2cn(Cc3ccccc3)c3nc(N)nc(C)c23)cc1`: the LED entry with JC was “inactive”. Moreover, the IC50 in assay [1] is 10 µM.

In the case of `COc1cc(CCc2cn(Cc3cc(OC)c(OC)c(OC)c3)c3nc(N)nc(C)c23)cc(OC)c1OC`, the “Ratio IC50” value in assay [2] amounted to 6.6. In addition, the LED entry with JC is “inactive”. In assay [1], the IC50 stood at 1 µM.

On to `COc1ccc(Cn2cc(CCc3cc(OC)c(OC)c(OC)c3)c3c(C)nc(N)nc32)cc1OC`, for which the LED in the assay on JC stood at 1.2 µM. Moreover, the IC50 in assay [1] turned out to be 1.5 µM.
